# Test results published in ChEMBL document CHEMBL4414552, “Homotrimerization Approach in the Design of Thrombospondin-1 Mimetic Peptides with Improved Potency in Triggering Regulated Cell Death of Cancer Cells” (J Med Chem, 2019).
# Active and inactive are the calls of the source. The rule behind the calls is not given here. Square brackets hold non-standard residues; d marks the D form. Peptide text beside a SMILES is read from it. NMeR = CN[C@@H](CCCNC(=N)N)C(=O)O; Nle = CCCC[C@H](N)C(=O)O
# Legend:
# MEC1 [1] = experiment: Induction of cell death in human MEC1 cells at 50 uM in presence of IP3R inhibitor 2-APB administered 1 hr post 2-APB treatment in serum-free medium by annexin V-APC/propidium iodide staining based flow cytometric analysis; format: functional
# Method in brief: (§1)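 Peptide was then added at 5 or 50 μM in serum-free medium for 2 h. Cell death was read by Ann-V/PI flow cytometry and normalized to each peptide's control to give an index. Mean ± SD of at least two experiments.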
# A549 [2] = experiment: Disruption of membrane integrity in human A549 cells assessed as increase in adenylate kinase release at 200 uM by ToxiLight bioassay; format: functional, cell-based
# MEC1 [3] = experiment: Induction of cell death in human MEC1 cells at 50 uM in presence of extracellular calcium chelator BAPTA administered 30 mins post BAPTA treatment in serum-free medium by Annexin V-APC/propidium iodide staining based flow cytometric analysis; format: functional
# MEC1 [4] = experiment: Induction of cell death in human MEC1 cells at 50 uM in presence of ryanodine inhibitor dantrolene administered 1 hr post dantrolene treatment in serum-free medium by annexin V-APC/propidium iodide staining based flow cytometric analysis; format: functional; method in brief: as §1
# MEC1 [5] = experiment: Cytotoxicity against human MEC1 cells assessed as induction of cell death after 2 hrs by annexin V/propidium iodide staining based flow cytometric analysis; format: functional; conditions: MEC1, 2 h, read-out: LC50 (the source's name)
# Method in brief: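 MEC-1 CLL cells (TP53-dysfunctional) maintained in Advanced RPMI 1640 with 10% fetal calf serum, 2 mM L-glutamine and penicillin–streptomycin. Peptide treatment for 2 h in complete medium. Ann-V-APC (0.1 μg/mL) and PI (0.5 μg/mL) staining, read by flow cytometry. Cell death taken as the sum of AnnV+/PI- and AnnV+/PI+ events. Mean ± SD of at least three independent experiments.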
# [6] = Solubility of the compound in PBS with 0.05% Tween 20 and 1% DMSO; format: physicochemical; conditions: buffer
# A549 [7] = experiment: Induction of cell death in human A549 cells at 100 uM in presence of PLCgamma1 inhibitor U73122 administered 1 hr post U73122 treatment in serum-free medium by annexin V-APC/propidium iodide staining based flow cytometric analysis; format: functional
# Method in brief: (§2)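 Peptide was then added at 10 or 100 μM in serum-free medium for 6 h. Cell death was read by Ann-V/PI flow cytometry and trypan blue counting. A cell death index was obtained by normalizing to each peptide's control. Mean ± SD of two experiments.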
# A549 [8] = experiment: Induction of cell death in human A549 cells at 100 uM in presence of ryanodine inhibitor dantrolene administered 1 hr post dantrolene treatment in serum-free medium by annexin V-APC/propidium iodide staining based flow cytometric analysis; format: functional; method in brief: as §2
# MEC1 [9] = experiment: Induction of cell aggregation in human MEC1 at 200 uM after 2 hrs by microcopic method; format: functional, cell-based
# Method in brief: (§3)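 MEC-1 CLL cells kept in Advanced RPMI 1640 with 10% FCS, 2 mM L-glutamine and penicillin–streptomycin. Cells were treated with peptide in complete medium for 2 h, then examined by light microscopy at 20X for morphology and cell aggregation.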
# MEC1 [10] = experiment: Induction of cell death in human MEC1 cells at 50 uM in presence of ryanodine inhibitor dantrolene/PLCgamma1 inhibitor U73122/IP3R inhibitor 2-APB by annexin V-APC/propidium iodide staining based flow cytometric analysis; format: functional; method in brief: as §1
# [11] = Aggregation property of the compound in phosphate buffer; format: physicochemical
# [12] = biological target: T1, Leukocyte surface antigen CD47 (Homo sapiens, UniProt Q08722); experiment: Agonist activity at CD47 in human MEC1 cells assessed as activation of PLCgamma1-induced calcium-mediated caspase-independent cell death at 200 uM after 2 hrs by microscopic method; format: cell-based; method in brief: as §3
# T1 sequence (Q08722 whole entry): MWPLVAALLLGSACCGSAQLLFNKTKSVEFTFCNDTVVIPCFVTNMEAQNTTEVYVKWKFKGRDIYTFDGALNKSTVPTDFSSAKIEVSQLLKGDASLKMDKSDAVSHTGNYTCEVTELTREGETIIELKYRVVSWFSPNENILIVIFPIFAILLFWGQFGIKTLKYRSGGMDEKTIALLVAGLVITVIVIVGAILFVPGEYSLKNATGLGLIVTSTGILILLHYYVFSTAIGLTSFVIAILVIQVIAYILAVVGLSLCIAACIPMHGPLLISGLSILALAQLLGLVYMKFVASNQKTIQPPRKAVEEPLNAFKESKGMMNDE
# Serum = experiment: Aggregation property of the compound in human serum; format: ADME, cell-free
# [13] = Aggregation property of the compound in pure water; format: physicochemical; conditions: buffer
# A549 [14] = experiment: Induction of cell death in human A549 cells assessed as reduction in cell index at 200 uM measured every minute for first 2 hrs followed by every hour for 24 hrs by RTCA analysis; format: functional, cell-based
# MEC1 [15] = experiment: Induction of cell death in human MEC1 cells at 50 uM in presence of caspase inhibitor Q-VD-OPH administered 30 mins post Q-VD-OPH treatment in serum-free medium by Annexin V-APC/propidium iodide staining based flow cytometric analysis; format: functional
# A549 [16] = experiment: Induction of cell death in human A549 cells at 100 uM administered 30 mins post Q-VD-OPh treatment in serum-free medium by propidium iodide staining based flow cytometric analysis; format: functional
# [17] = Aggregation property of the compound in water; format: physicochemical; conditions: buffer
# MEC1 [18] = experiment: Induction of cell death in human MEC1 cells at 50 uM in presence of PLCgamma1 inhibitor U73122 administered 1 hr post U73122 treatment in serum-free medium by annexin V-APC/propidium iodide staining based flow cytometric analysis; format: functional; method in brief: as §1
# A549 [19] = experiment: Induction of cell death in human A549 cells at 100 uM in presence of IP3R inhibitor 2-APB administered 1 hr post 2-APB treatment in serum-free medium by annexin V-APC/propidium iodide staining based flow cytometric analysis; format: functional; method in brief: as §2
# MEC1 [20] = experiment: Cytotoxicity against human MEC1 cells assessed as induction of cell death at 200 uM after 6 hrs by annexin V/propidium iodide staining based flow cytometric analysis relative to control; format: functional
# A549 [21] = experiment: Induction of cell death in human A549 cells at 100 uM in presence of extracellular calcium chelator BAPTA administered 30 mins post BAPTA treatment in serum-free medium by annexin V-APC/propidium iodide staining based flow cytometric analysis; format: functional
# A549 [22] = experiment: Induction of cell death in human A549 cells at 100 uM in presence of ryanodine inhibitor dantrolene/PLCgamma1 inhibitor U73122/IP3R inhibitor 2-APB by annexin V-APC/propidium iodide staining based flow cytometric analysis; format: functional; method in brief: as §2
# [23] = biological target: T1, Leukocyte surface antigen CD47; experiment: Binding affinity to CD47 in biotinylated human MEC1 cell membranes by biolayer interferometry
# Method in brief: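 Biotinylated membrane preparations from MEC-1 cells were loaded onto SuperStreptavidin biosensors. Binding was measured by bilayer interferometry (Octet RED96) in PBS with 0.2% BSA and 1% DMSO at 30 °C. Affinities are given as apparent Kd estimates.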
# A549 [24] = experiment: Cytotoxicity against human A549 cells assessed as induction of cell death after 6 hrs by annexin V-APC/propidium iodide staining based flow cytometric analysis; format: functional; conditions: A549, 6 h, read-out: LC50 (the source's name)
# Method in brief: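 A549 cells kept in Advanced RPMI 1640 with 10% fetal calf serum, 2 mM L-glutamine and penicillin–streptomycin. Peptides at the indicated concentrations in this complete medium for 6 h. Cells stained with Ann-V-APC (0.1 μg/mL) and PI (0.5 μg/mL), then read by flow cytometry. Values are means ± SD of two independent experiments.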
SMILES,Activity (MEC1 [1]),Activity (A549 [2]),Activity (MEC1 [3]),Activity (MEC1 [4]),CC50 (MEC1 [5]) [µM],Activity (A549 [7]),Activity (A549 [8]),Activity (MEC1 [9]),Activity (MEC1 [10]),Activity [12],Activity (A549 [14]),Activity (MEC1 [15]),Activity (A549 [16]),Activity (MEC1 [18]),Activity (A549 [19]),Activity (MEC1 [20]) [%],Activity (A549 [21]),Activity (A549 [22]),Kd [23] [µM],CC50 (A549 [24]) [µM],other results
CCCC[C@H](NC(=O)[C@@H](NC(=O)[C@@H](NC(=O)[C@H](Cc1ccc(O)cc1)NC(=O)[C@H](Cc1ccccc1)NC(=O)[C@H](CCCNC(=N)N)N(C)C(=O)[C@H](N)CCCCN)C(C)C)C(C)C)C(=O)N[C@@H](Cc1c[nH]c2ccccc12)C(=O)N[C@@H](CCCCN)C(=O)N[C@H](CCCCN)C(=O)O (H-[dK][NMeR]FYVV[Nle]WK[dK]-OH),inactive,Active,inactive,inactive,200,inactive,inactive,inactive,inactive,Active,Active,inactive,inactive,inactive,inactive,59,inactive,inactive,8.6,200,solubility [6]: Soluble; Activity [11]: Not Active; Activity (Serum): Not Active; Activity [13]: Not Active; Activity [17]: Not Active
CCCC[C@H](NC(=O)[C@@H](NC(=O)[C@@H](NC(=O)[C@H](Cc1ccc(O)cc1)NC(=O)[C@H](Cc1ccccc1)NC(=O)[C@H](CCCNC(=N)N)N(C)C(C)=O)C(C)C)C(C)C)C(=O)N[C@@H](Cc1c[nH]c2ccccc12)C(=O)N[C@@H](CCCCN)C(N)=O,–,–,–,–,–,–,–,–,–,–,–,–,–,–,–,51,–,–,20,–,–
CSCC[C@H](NC(=O)[C@@H](NC(=O)[C@H](C(C)C)N(C)C(=O)[C@H](Cc1ccc(O)cc1)NC(=O)[C@H](Cc1ccccc1)NC(=O)[C@H](CCCNC(=N)N)NC(=O)[C@H](N)CCCCN)C(C)C)C(=O)N[C@@H](Cc1c[nH]c2ccccc12)C(=O)N[C@@H](CCCCN)C(=O)N[C@H](CCCCN)C(=O)O,–,–,–,–,–,–,–,–,–,–,–,–,–,–,–,11,–,–,36,–,–
CSCC[C@H](NC(=O)[C@@H](NC(=O)[C@@H](NC(=O)[C@H](Cc1ccc(O)cc1)NC(=O)[C@H](Cc1ccccc1)NC(=O)[C@H](CCCNC(=N)N)N(C)C(=O)[C@H](N)CCCCN)C(C)C)C(C)C)C(=O)N[C@@H](Cc1c[nH]c2ccccc12)C(=O)N(C)[C@@H](CCCCN)C(=O)N[C@H](CCCCN)C(=O)O,–,–,–,–,–,–,–,–,–,–,–,–,–,–,–,19,–,–,38,–,–
CSCC[C@H](NC(=O)[C@@H](NC(=O)[C@@H](NC(=O)[C@H](Cc1ccc(O)cc1)NC(=O)[C@H](Cc1ccccc1)NC(=O)[C@H](CCCNC(=N)N)NC(=O)[C@H](N)CCCCN)C(C)C)C(C)C)C(=O)N[C@@H](Cc1c[nH]c2ccccc12)C(=O)N[C@@H](CCCCN)C(=O)N[C@H](CCCCN)C(=O)O,inactive,Active,inactive,inactive,200,inactive,inactive,inactive,inactive,Active,Active,inactive,inactive,inactive,inactive,67,inactive,inactive,–,200,–
CC(C)[C@H](NC(=O)[C@H](Cc1ccc(O)cc1)NC(=O)[C@H](Cc1ccccc1)NC(=O)[C@H](CCCNC(=N)N)N(C)C(=O)[C@H](N)CCCCN)C(=O)N[C@H](C(=O)N[C@H](C(=O)N[C@@H](Cc1c[nH]c2ccccc12)C(=O)N[C@@H](CCCCN)C(=O)N[C@H](CCCCN)C(=O)O)C(C)C)C(C)C,–,–,–,–,–,–,–,–,–,–,–,–,–,–,–,23,–,–,9.5,–,–
